Source: ChEMBL document CHEMBL4706509, “Oligosaccharide-camptothecin conjugates as potential antineoplastic drugs: Design, synthesis and biological evaluation” (Eur J Med Chem, 2020)
Converted amounts (≈) assume the structure as drawn. The source made the active and inactive calls. The calls are words filed in the database; no cut-off is given here.

Assays:
[1] = target: T1, DNA topoisomerase 1 (Homo sapiens) (UniProt P11387); experiment: Inhibition of human recombinant Topoisomerase 1 using supercoiled pBR322 DNA as substrate at 100 uM incubated for 30 mins by ethidium bromide staining based agarose gel electrophoresis
T1 sequence (whole entry): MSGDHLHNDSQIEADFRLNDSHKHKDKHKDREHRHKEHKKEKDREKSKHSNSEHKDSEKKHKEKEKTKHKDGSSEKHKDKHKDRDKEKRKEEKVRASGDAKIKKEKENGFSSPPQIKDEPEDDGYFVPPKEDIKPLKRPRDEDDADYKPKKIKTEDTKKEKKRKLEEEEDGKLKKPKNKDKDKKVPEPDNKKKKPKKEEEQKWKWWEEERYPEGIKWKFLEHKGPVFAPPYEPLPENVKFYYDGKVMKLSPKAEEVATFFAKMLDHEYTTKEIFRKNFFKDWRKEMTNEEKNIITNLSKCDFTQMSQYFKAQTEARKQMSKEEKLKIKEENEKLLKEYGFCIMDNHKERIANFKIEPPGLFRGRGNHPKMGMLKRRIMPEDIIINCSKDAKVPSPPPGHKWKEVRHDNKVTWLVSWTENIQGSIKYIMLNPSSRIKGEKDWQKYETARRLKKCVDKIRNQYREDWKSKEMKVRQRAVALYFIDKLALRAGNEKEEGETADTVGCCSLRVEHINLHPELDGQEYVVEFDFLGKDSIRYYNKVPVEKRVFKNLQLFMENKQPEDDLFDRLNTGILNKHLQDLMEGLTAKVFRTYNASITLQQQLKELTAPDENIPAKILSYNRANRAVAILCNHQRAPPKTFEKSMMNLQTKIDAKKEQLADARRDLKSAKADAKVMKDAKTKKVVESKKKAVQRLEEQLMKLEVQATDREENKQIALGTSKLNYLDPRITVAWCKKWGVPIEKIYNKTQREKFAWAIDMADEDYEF
In short: (§1)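 Cell-free relaxation assay: 1 U recombinant human Topo I with 0.5 µg supercoiled pBR322 in Topo I buffer (Tris-HCl pH 8.0, KCl, MgCl2, DTT, 0.1% BSA), 37 °C for 30 min. 10-HCPT and irinotecan as positive controls. Supercoiled, relaxed and nicked forms resolved on 0.8% agarose in TAE, 90 V for 2 h, ethidium bromide stained.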

HEK293 = experiment: Cytotoxicity against human HEK293 cells assessed as reduction in cell viability measured after 48 hrs by MTT assay; assay type: cell-based; conditions: HEK293, 48 h
In short: (§2)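 MTT assay; cells seeded in 96-well plates, exposed 48 h to freshly prepared compound at five concentrations, four replicate wells each; MTT (5 mg/mL) added for 4 h, formazan dissolved in DMSO, absorbance at 490 nm. IC50 by nonlinear regression; mean of three independent experiments.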

[2] = target: T1, DNA topoisomerase 1 (Homo sapiens); experiment: Inhibition of human recombinant Topoisomerase 1 using supercoiled pBR322 DNA as substrate at 50 uM incubated for 30 mins by ethidium bromide staining based agarose gel electrophoresis; in short: as §1
HCT-116 = experiment: Antitumor activity against human HCT-116 cells assessed as inhibition of cell growth measured after 48 hrs by MTT assay; assay type: functional, cell-based; conditions: HCT-116, 48 h; in short: as §2
HepG2 = experiment: Antitumor activity against human HepG2 cells assessed as inhibition of cell growth measured after 48 hrs by MTT assay; assay type: functional, cell-based; conditions: HepG2, 48 h; in short: as §2
SW1990 = experiment: Antitumor activity against human SW1990 cells assessed as inhibition of cell growth measured after 48 hrs by MTT assay; assay type: functional, cell-based; conditions: SW1990, 48 h; in short: as §2
[3] = Aqueous solubility of the compound in 0.1 M Na2HPO4 solution at pH 7.4 incubated for 24 hrs by HPLC analysis; assay type: physicochemical; conditions: buffer, pH 7.4, 24 h
In short: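 Excess solid shaken in 0.2 mL 0.1 M phosphate buffer, pH 7.4, at 25 °C for 24 h, then filtered. Filtrate (100 µL) diluted to 1.5 mL and analysed by isocratic HPLC (CH3CN:H2O 40/60, 1.0 mL/min, 35 °C column, 254 nm). Concentration read from a calibration curve built from DMSO standards. Values are the mean of triplicate determinations, in mg/mL.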

[4] = Stability of compound in 10% phosphate buffer assessed as proportion of lactone form level at pH 7.4 measured after 48 hrs by HPLC analysis; assay type: physicochemical; conditions: read-out: Drug metabolism
In short: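 1.0 mg dissolved in 50 mL 0.1 M phosphate buffer, pH 7.4, and shaken at 37 °C. […] Lactone versus carboxylate (ring-opened) form quantified by HPLC area normalisation. Mean of triplicate determinations.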

Row | Compound | inhibition [1] | IC50 (HEK293) [µM] | inhibition [2] | IC50 (HCT-116) [µM] | IC50 (HepG2) [µM] | IC50 (SW1990) [µM] | solubility [3] [µg/mL] | remaining at 48 h [4] [%]
1 | CC[C@@]1(OC(=O)NCCOCCO[C@@H]2O[C@H](COC(C)=O)[C@@H](OC(C)=O)[C@H](OC(C)=O)[C@@H]2O[C@H]2O[C@H](COC(C)=O)[C@@H](OC(C)=O)[C@H](OC(N)=O)[C@H]2OC(C)=O)C(=O)OCc2c1cc1n(c2=O)Cc2cc3ccccc3nc2-1 | Active | 1.5 | Active | 1.3 | 1.6 | 11.3 |  | 
2 | CC[C@@]1(OC(=O)NCCO[C@@H]2O[C@H](COC(C)=O)[C@@H](OC(C)=O)[C@H](OC(N)=O)[C@@H]2OC(C)=O)C(=O)OCc2c1cc1n(c2=O)Cc2cc3ccccc3nc2-1 |  | 3.9 |  | 10.8 | 18.5 | 20.6 |  | 
3 | CC[C@@]1(OC(=O)NCCOCCOC2O[C@H](COC(C)=O)[C@@H](OC(C)=O)[C@H](OC(C)=O)[C@@H]2OC(C)=O)C(=O)OCc2c1cc1n(c2=O)Cc2cc3ccccc3nc2-1 (single isomer, unassigned) |  | 20.6 |  | 4.4 | 4.8 | 10.3 |  | 
4 | CC[C@@]1(OC(=O)NCCOCCOCCO[C@@H]2O[C@H](CO)[C@H](O)[C@H](O)[C@H]2O)C(=O)OCc2c1cc1n(c2=O)Cc2cc3ccccc3nc2-1 | Active | 0.7 |  | 8.2 | 1.2 | 19.9 |  | 
5 | CC[C@@]1(OC(=O)NCCOCCOCCO[C@@H]2O[C@H](CO)[C@@H](O)[C@H](OC(N)=O)[C@@H]2O)C(=O)OCc2c1cc1n(c2=O)Cc2cc3ccccc3nc2-1 |  | 0.4 |  | 0.9 | 0.8 | 18.2 |  | 
6 | CC[C@@]1(OC(=O)NCCO[C@@H]2O[C@H](COC(C)=O)[C@@H](OC(C)=O)[C@H](OC(C)=O)[C@@H]2OC(C)=O)C(=O)OCc2c1cc1n(c2=O)Cc2cc3ccccc3nc2-1 |  | 2.3 |  | 7.5 | 4.3 | 9.7 |  | 
7 | CC[C@@]1(OC(=O)NCCO[C@@H]2O[C@H](COC(C)=O)[C@@H](OC(C)=O)[C@H](OC(C)=O)[C@H]2OC(C)=O)C(=O)OCc2c1cc1n(c2=O)Cc2cc3ccccc3nc2-1 |  | 29.5 |  | 15 | 29.9 | 24.8 |  | 
8 | CC[C@@]1(OC(=O)NCCO[C@@H]2O[C@H](CO)[C@@H](O)[C@H](O)[C@H]2O)C(=O)OCc2c1cc1n(c2=O)Cc2cc3ccccc3nc2-1 |  | 3.5 |  | 4.3 | 3.8 | 10.3 |  | 
9 | CC[C@@]1(OC(=O)NCCOCCOCCO[C@@H]2O[C@H](COC(C)=O)[C@@H](OC(C)=O)[C@H](OC(C)=O)[C@H]2OC(C)=O)C(=O)OCc2c1cc1n(c2=O)Cc2cc3ccccc3nc2-1 |  | 0.6 |  | 0.8 | 0.7 | 4.5 |  | 
10 | CC[C@@]1(OC(=O)NCCOCCOCCO[C@@H]2O[C@H](CO)[C@@H](O)[C@H](O)[C@@H]2O)C(=O)OCc2c1cc1n(c2=O)Cc2cc3ccccc3nc2-1 |  | 0.6 |  | 0.5 | 0.8 | 16.3 |  | 
11 | CC[C@@]1(OC(=O)NCCO[C@@H]2O[C@H](COC(C)=O)[C@H](OC(C)=O)[C@H](OC(C)=O)[C@H]2OC(C)=O)C(=O)OCc2c1cc1n(c2=O)Cc2cc3ccccc3nc2-1 |  | 8.6 |  | 29.5 | 60.2 | 37.5 |  | 
12 | CC[C@@]1(OC(=O)NCCOCCO[C@@H]2O[C@H](COC(C)=O)[C@@H](OC(C)=O)[C@H](OC(N)=O)[C@@H]2OC(C)=O)C(=O)OCc2c1cc1n(c2=O)Cc2cc3ccccc3nc2-1 |  | 50.2 |  | 3.6 | 3.7 | 7.6 |  | 
13 | CC[C@@]1(OC(=O)NCCO[C@@H]2O[C@H](CO)[C@@H](O)[C@H](O)[C@@H]2O)C(=O)OCc2c1cc1n(c2=O)Cc2cc3ccccc3nc2-1 |  | 5.8 |  | 8.2 | 10.3 | 20.4 |  | 
14 | CC[C@@]1(OC(=O)NCCO[C@@H]2O[C@H](CO)[C@@H](O)[C@H](OC(N)=O)[C@@H]2O)C(=O)OCc2c1cc1n(c2=O)Cc2cc3ccccc3nc2-1 |  | 3.2 |  | 2.3 | 11.6 | 32.8 |  | 
15 | CC[C@@]1(OC(=O)NCCOCCOCCO[C@@H]2O[C@H](COC(C)=O)[C@@H](OC(C)=O)[C@H](OC(C)=O)[C@@H]2OC(C)=O)C(=O)OCc2c1cc1n(c2=O)Cc2cc3ccccc3nc2-1 |  | 3.4 |  | 0.6 | 1.6 | 28.9 |  | 
16 | CC[C@@]1(OC(=O)NCCOCCO[C@@H]2O[C@H](CO)[C@@H](O)[C@H](O)[C@H]2O)C(=O)OCc2c1cc1n(c2=O)Cc2cc3ccccc3nc2-1 |  | 24.6 |  | 0.5 | 1.2 | 9.6 |  | 
17 | CC[C@@]1(O)C(=O)OCc2c1cc1n(c2=O)Cc2cc3cc(O)ccc3nc2-1 | Active |  |  |  |  |  |  | 
18 | CC[C@@]1(O)C(=O)OCc2c1cc1n(c2=O)Cc2cc3ccccc3nc2-1 [CAMPTOTHECIN] |  | 0.6 |  | 0.4 | 0.4 | 0.2 | 60 (≈ 172 µM) | 5
19 | CC[C@@]1(OC(=O)NCCOCCOCCOC2O[C@H](COC(C)=O)[C@@H](OC(C)=O)[C@H](OC(N)=O)[C@@H]2OC(C)=O)C(=O)OCc2c1cc1n(c2=O)Cc2cc3ccccc3nc2-1 (single isomer, unassigned) |  | 3.4 |  | 4.6 | 1.8 | 31.4 |  | 
20 | CC[C@@]1(OC(=O)NCCOCCOC2O[C@H](COC(C)=O)[C@@H](OC(C)=O)[C@H](OC(C)=O)[C@H]2OC(C)=O)C(=O)OCc2c1cc1n(c2=O)Cc2cc3ccccc3nc2-1 (single isomer, unassigned) |  | 12.3 |  | 4.2 | 2.1 | 10.3 |  | 
21 | CC[C@@]1(OC(=O)NCCO[C@@H]2O[C@H](CO)[C@H](O)[C@H](O)[C@H]2O)C(=O)OCc2c1cc1n(c2=O)Cc2cc3ccccc3nc2-1 |  | 2.2 |  | 4.1 | 4.9 | 9.3 |  | 
22 | CC[C@@]1(OC(=O)NCCOCCOCCO[C@@H]2O[C@H](CO)[C@@H](O)[C@H](O)[C@H]2O)C(=O)OCc2c1cc1n(c2=O)Cc2cc3ccccc3nc2-1 |  | 0.7 |  | 4.8 | 1.3 | 12.5 |  | 
23 | CC[C@@]1(OC(=O)NCCOCCOCCO[C@@H]2O[C@H](COC(C)=O)[C@H](OC(C)=O)[C@H](OC(C)=O)[C@H]2OC(C)=O)C(=O)OCc2c1cc1n(c2=O)Cc2cc3ccccc3nc2-1 | Active | 0.8 |  | 0.9 | 0.7 | 8.3 |  | 
24 | CC[C@@]1(OC(=O)NCCOCCO[C@@H]2O[C@H](CO)[C@@H](O)[C@H](O)[C@@H]2O)C(=O)OCc2c1cc1n(c2=O)Cc2cc3ccccc3nc2-1 |  | 22.4 |  | 5.6 | 0.3 | 3.2 |  | 
25 | CC[C@@]1(OC(=O)NCCOCCO[C@@H]2O[C@H](CO)[C@H](O)[C@H](O)[C@H]2O)C(=O)OCc2c1cc1n(c2=O)Cc2cc3ccccc3nc2-1 |  | 43.5 |  | 2.6 | 2.8 | 10.6 |  | 
26 | CC[C@@]1(OC(=O)NCCO[C@@H]2O[C@H](COC(C)=O)[C@@H](OC(C)=O)[C@H](OC(C)=O)[C@@H]2O[C@H]2O[C@H](COC(C)=O)[C@@H](OC(C)=O)[C@H](OC(N)=O)[C@H]2OC(C)=O)C(=O)OCc2c1cc1n(c2=O)Cc2cc3ccccc3nc2-1 | Active | 1.6 |  | 6.7 | 4.2 | 25.1 |  | 
